ChEMBL document CHEMBL3286113, “New potent antibacterial oxazolidinone (MRX-I) with an improved class safety profile” (J Med Chem, 2014)
Values after ≈ are worked out from the molar mass of the structure shown.

Experiments:
Cytochrome P450 3A4 = Cytochrome P450 3A4 (Homo sapiens, UniProt P08684); test: Inhibition of CYP3A4 (unknown origin) at 1 to 200 uM; format: ADME
[1] = Cmax in female rat at 15 mg/kg, po; format: ADME, organism-based; design: dose 15 mg/kg, route oral; conditions: in vivo
[2] = Tmax in fasted human at 600 mg, po administered as single dose; format: ADME, organism-based; conditions: in vivo
Method in brief: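 Randomized single-dose, three-period Latin-square crossover in 12 healthy volunteers (six per gender), fasting. Single oral doses of 300, 600 and 900 mg were separated by a 1-week washout. PK parameters were derived by noncompartmental analysis.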

[3] = Half life in male rat at 5 mg/kg, iv; format: ADME, organism-based; design: dose 5 mg/kg, route intravenous; conditions: in vivo
Enterococcus faecalis = test: Antibacterial activity against vancomycin-resistant Enterococcus faecalis isolate EFL 4041 in po dosed mouse systemic infection model; format: functional; conditions: isolate EFL 4041, po
[4] = AUC (0 to t) in male rat at 15 mg/kg, po; format: ADME, organism-based; design: dose 15 mg/kg, route oral; conditions: plasma
Method in brief: (§1)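 Rat PK by gender, with single oral doses of 5, 15 and 45 mg/kg and an iv dose of 5 mg/kg. Tmax, Cmax, T1/2 and AUC0−t were reported per gender.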

[5] = AUC (0 to 24 hrs) in human at 800 mg, po administered as single dose with meal measured on day 1; format: ADME, organism-based; design: dose 800 mg, time < 24 hr, route oral; conditions: plasma
Method in brief: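 Randomized, double-blind, placebo-controlled multiple-dose study in 32 healthy subjects (half male, half female). Subjects took 28 oral doses of 600 or 800 mg over 15 days, each with a meal. A single dose was given on days 1 and 15 for full PK, and doses were given Q12h from day 2 to day 14. AUC0−24 was measured on days 1 and 15.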

[6] = Half life in female rat at 45 mg/kg, po; format: ADME, organism-based; design: dose 45 mg/kg, route oral; conditions: in vivo
Staphylococcus aureus [7] = test: Antibacterial activity against methicillin-resistant Staphylococcus aureus isolate 0612; format: functional
[8] = Elimination half life in fasted human at 600 mg, po administered as single dose; format: ADME, organism-based; conditions: in vivo, read-out: beta t1/2 (converted)
Method in brief: (§2)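 Healthy volunteers (12; six of each sex) in a three-period Latin-square crossover. Each received single oral doses of 300, 600 and 900 mg under fasting conditions, with a 1-week washout between doses. Parameters from a noncompartmental model.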

MAO-A = MAO-A (Homo sapiens, UniProt P21397); test: Ratio of compound IC50 to linezolid IC50 for human recombinant MAO-A by luciferin-based luminescence assay; format: ADME; conditions: read-out: Ratio IC50
Cytochrome P450 2C19 = Cytochrome P450 2C19 (Homo sapiens, UniProt P33261); test: Inhibition of CYP2C19 (unknown origin) at 1 to 200 uM; format: ADME
[9] = AUC (0 to t) in male rat at 5 mg/kg, iv; format: ADME, organism-based; design: dose 5 mg/kg, route intravenous; conditions: plasma; method in brief: as §1
Staphylococcus = test: Antibacterial activity against beta-lactamase-negative Staphylococcus; format: functional
[10] = Clastogenicity in CHL cells assessed as induction of structural chromosomal aberration at 25 to 200 ug/mL measured over 24 hrs in absence of metabolic activation; format: toxicity, cell-based, Cricetulus griseus; conditions: chinese hamster
Method in brief: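 Chromosomal aberration test in Chinese hamster lung cells, run with and without metabolic activation. Exposure was 50−400 μg/mL for 6 h or 25−200 μg/mL for 24 h, and structural chromosome aberrations were scored.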

Staphylococcus aureus [11] = test: Antibacterial activity against methicillin-sensitive Staphylococcus aureus ATCC 29213 in mouse thigh infection model assessed as reduction of log10 CFU per thigh at 80 mg/kg, po; format: functional
Method in brief: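 Mouse thigh infection with S. aureus ATCC29213 (MSSA), 10 animals per dosing group. Oral doses were 5, 10, 20, 40 and 80 mg/kg. The read-out was log CFU per thigh after treatment, and the reduction (ΔLogCFU/thigh) was reported.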

Staphylococcus aureus [12] = test: Antibacterial activity against Staphylococcus aureus measured after 9 serial passages; format: functional
Staphylococcus aureus [13] = test: Antibacterial activity against methicillin-resistant Staphylococcus aureus isolate 0612 in po dosed mouse systemic infection model; format: functional; conditions: isolate 0612, po
Rattus norvegicus [14] = test: Toxicity in female rat assessed as effect on RBC count at 200 to 300 mg/kg/day, po bid administered for 4 weeks (reference value: 7.28 x 10^12/L); format: organism-based; design: route oral; conditions: in vivo, 672 h
Staphylococcus aureus [15] = test: Antibacterial activity against Staphylococcus aureus measured after 8 serial passages; format: functional
Homo sapiens = test: Toxicity in human assessed as change in neutrophil count at 600 to 800 mg, po administered as single dose with meal on day 1 and day 15 followed by bid with meal on day 2 to day 14 measured during compound treatment; format: organism-based; conditions: in vivo
Cytochrome P450 2D6 = Cytochrome P450 2D6 (Homo sapiens, UniProt P10635); test: Inhibition of CYP2D6 (unknown origin) at 1 to 200 uM; format: ADME
[16] = Tmax in human at 600 mg, po administered as single dose with meal measured on day 15; format: ADME, organism-based; conditions: in vivo
Method in brief: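 Randomized, double-blind, placebo-controlled multiple-dose study in 32 healthy subjects, half male and half female. Dosing was 600 or 800 mg orally with a meal, 28 doses over 15 days. A single dose was given on days 1 and 15 for full PK, with Q12h (BID) dosing on days 2−14.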

[17] = AUC (0 to infinity) in fasted human at 900 mg, po administered as single dose; format: ADME, organism-based; design: dose 900 mg, route oral, time infinity; conditions: plasma
Method in brief: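 Single-dose, three-period Latin-square crossover in 12 healthy volunteers (6 of each gender). Each received single oral 300, 600 and 900 mg doses under fasting conditions, with a 1-week washout between doses. PK parameters, including AUC0−inf, came from a noncompartmental model.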

[18] = Cmax in male rat at 45 mg/kg, po; format: ADME, organism-based; design: dose 45 mg/kg, route oral; conditions: in vivo
[19] = Clastogenicity in CHL cells assessed as induction of structural chromosomal aberration at 50 to 400 ug/mL measured over 6 hrs in absence of metabolic activation; format: toxicity, cell-based, Cricetulus griseus; conditions: chinese hamster
Method in brief: (§3)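 Chinese hamster lung cells scored for structural chromosome aberrations with or without metabolic activation. Exposure was 50–400 μg/mL over 6 h, or 25–200 μg/mL over 24 h.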

[20] = Half life in male rat at 15 mg/kg, po; format: ADME, organism-based; design: dose 15 mg/kg, route oral; conditions: in vivo
Rattus norvegicus [21] = test: Toxicity in rat assessed as rate of body weight gain at 100 mg/kg, po bid measured over 4 weeks of test period; format: organism-based; design: dose 100 mg/kg, route oral; conditions: in vivo, 672 h
[22] = Elimination half life in fasted human at 900 mg, po administered as single dose; format: ADME, organism-based; conditions: in vivo, read-out: beta t1/2 (converted); method in brief: as §2
Staphylococcus aureus [23] = test: Antibacterial activity against Staphylococcus aureus assessed as time required for growth inhibition; format: functional
Streptococcus mitis = test: Antibacterial activity against Streptococcus mitis; format: functional
Rattus norvegicus [24] = test: Toxicity in female rat assessed as effect on hematocrit level at 100 mg/kg/day, po bid administered for 4 weeks (reference value: 39.08%); format: organism-based; design: route oral; conditions: in vivo, 672 h
Staphylococcus aureus [25] = test: Antibacterial activity against Staphylococcus aureus measured after 10 serial passages; format: functional
Streptococcus pneumoniae = test: Bactericidal activity against penicillin-resistant Streptococcus pneumoniae; format: functional
Rattus norvegicus [26] = test: Toxicity in female rat assessed as effect on neutrophil count at 20 mg/kg/day, po bid administered for 4 weeks (reference value: 22.4%); format: organism-based; design: route oral; conditions: in vivo, 672 h
[27] = Clastogenicity in CHL cells assessed as induction of structural chromosomal aberration at 50 to 400 ug/mL measured over 6 hrs in presence of metabolic activation; format: toxicity, cell-based, Cricetulus griseus; conditions: chinese hamster; method in brief: as §3

Sequence of Cytochrome P450 2D6 (P10635 whole entry): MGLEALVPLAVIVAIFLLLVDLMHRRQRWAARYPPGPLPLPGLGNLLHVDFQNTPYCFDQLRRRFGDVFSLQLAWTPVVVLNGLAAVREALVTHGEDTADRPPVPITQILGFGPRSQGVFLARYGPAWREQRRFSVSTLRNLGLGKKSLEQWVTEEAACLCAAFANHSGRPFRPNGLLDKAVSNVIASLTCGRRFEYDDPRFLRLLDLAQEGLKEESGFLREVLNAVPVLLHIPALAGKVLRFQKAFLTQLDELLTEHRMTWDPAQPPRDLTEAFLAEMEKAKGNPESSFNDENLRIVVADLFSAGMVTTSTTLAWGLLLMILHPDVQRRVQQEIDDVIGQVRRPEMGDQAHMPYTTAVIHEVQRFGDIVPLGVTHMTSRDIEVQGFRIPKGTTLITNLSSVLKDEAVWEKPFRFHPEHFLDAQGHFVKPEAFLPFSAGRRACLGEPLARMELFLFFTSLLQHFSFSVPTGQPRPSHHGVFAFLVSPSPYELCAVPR
Sequence of Cytochrome P450 2C19 (P33261 whole entry): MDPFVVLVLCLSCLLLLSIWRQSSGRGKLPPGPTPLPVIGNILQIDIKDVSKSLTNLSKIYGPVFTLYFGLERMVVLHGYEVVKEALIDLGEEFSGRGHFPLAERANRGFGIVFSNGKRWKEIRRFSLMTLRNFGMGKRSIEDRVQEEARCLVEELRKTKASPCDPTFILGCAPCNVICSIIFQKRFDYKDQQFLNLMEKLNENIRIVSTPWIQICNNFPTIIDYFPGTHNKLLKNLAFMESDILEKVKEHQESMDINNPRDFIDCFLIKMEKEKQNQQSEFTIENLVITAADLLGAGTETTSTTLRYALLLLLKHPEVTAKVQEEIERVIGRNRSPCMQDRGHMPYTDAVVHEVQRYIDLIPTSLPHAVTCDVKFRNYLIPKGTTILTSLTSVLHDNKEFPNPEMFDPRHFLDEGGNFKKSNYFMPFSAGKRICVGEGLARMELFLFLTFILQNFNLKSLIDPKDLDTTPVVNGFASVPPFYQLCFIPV
Sequence of Cytochrome P450 3A4 (P08684 whole entry): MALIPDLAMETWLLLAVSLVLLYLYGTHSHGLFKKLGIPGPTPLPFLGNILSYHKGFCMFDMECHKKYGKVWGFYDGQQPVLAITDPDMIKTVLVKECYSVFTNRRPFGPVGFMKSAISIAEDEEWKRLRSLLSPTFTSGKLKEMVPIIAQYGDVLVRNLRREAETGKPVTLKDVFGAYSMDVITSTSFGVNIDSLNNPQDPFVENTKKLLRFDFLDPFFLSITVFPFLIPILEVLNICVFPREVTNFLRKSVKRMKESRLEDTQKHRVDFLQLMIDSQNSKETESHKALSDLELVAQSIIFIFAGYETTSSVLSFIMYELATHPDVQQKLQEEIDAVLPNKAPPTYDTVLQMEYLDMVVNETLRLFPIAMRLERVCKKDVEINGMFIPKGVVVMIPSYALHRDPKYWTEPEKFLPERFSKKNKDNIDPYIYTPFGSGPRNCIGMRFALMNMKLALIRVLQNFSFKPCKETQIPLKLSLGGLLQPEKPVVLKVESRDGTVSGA
Sequence of MAO-A (P21397 whole entry): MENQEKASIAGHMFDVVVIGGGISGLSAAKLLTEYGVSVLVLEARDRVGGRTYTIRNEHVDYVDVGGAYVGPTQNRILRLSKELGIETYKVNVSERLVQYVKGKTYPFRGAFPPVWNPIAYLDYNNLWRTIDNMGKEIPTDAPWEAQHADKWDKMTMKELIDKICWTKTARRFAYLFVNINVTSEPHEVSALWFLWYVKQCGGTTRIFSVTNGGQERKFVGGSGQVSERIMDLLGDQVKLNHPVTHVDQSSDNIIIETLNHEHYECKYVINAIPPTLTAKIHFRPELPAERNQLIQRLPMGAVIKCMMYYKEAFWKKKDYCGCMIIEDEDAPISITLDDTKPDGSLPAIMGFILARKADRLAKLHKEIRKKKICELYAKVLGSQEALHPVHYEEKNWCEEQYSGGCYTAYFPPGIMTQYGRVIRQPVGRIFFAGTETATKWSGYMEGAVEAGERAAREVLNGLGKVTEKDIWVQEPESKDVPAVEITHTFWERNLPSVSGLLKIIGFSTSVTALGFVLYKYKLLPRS

SMILES: O=C1C=CN(c2c(F)cc(N3C[C@H](CNc4ccon4)OC3=O)c(F)c2F)CC1 [CONTEZOLID]
- inhibition (INH) (Cytochrome P450 3A4): Not Active
- Cmax [1]: 17200 ng/mL
- Tmax [2]: 2 h
- half-life [3]: 0.99 h
- ED50 (Enterococcus faecalis): 6.2 mg/kg
- AUC(0-t) [4]: 34300 ng·h/mL
- AUC(0-t) at 24 h [5]: 91800 ng·h/mL
- half-life [6]: 1.87 h
- MIC (Staphylococcus aureus [7]): 2 µg/mL (≈ 4.9 µM)
- half-life [8]: 3.31 h
- selectivity ratio (MAO-A): 3
- inhibition (INH) (Cytochrome P450 2C19): Not Active
- AUC(0-t) [9]: 12900 ng·h/mL
- MIC50 (Staphylococcus): 0.5 µg/mL (≈ 1.22 µM)
- MIC90 (Staphylococcus): 0.5 µg/mL (≈ 1.22 µM)
- Activity [10]: Non-toxic
- deltalog10CFU (Staphylococcus aureus [11]): 3.73
- MIC (Staphylococcus aureus [12]): 2 µg/mL (≈ 4.9 µM)
- ED50 (Staphylococcus aureus [13]): 7.2 mg/kg
- Activity (Rattus norvegicus [14]): 5.77 ×10¹² /L
- MIC (Staphylococcus aureus [15]): 2 µg/mL (≈ 4.9 µM)
- Activity (Homo sapiens): Non-toxic
- inhibition (INH) (Cytochrome P450 2D6): Not Active
- Tmax [16]: 0.6 h
- AUC(0-inf) [17]: 59200 ng·h/mL
- Cmax [18]: 27800 ng/mL
- Activity [19]: Non-toxic
- half-life [20]: 1.18 h
- Activity (Rattus norvegicus [21]): Non-toxic
- half-life [22]: 4.9 h
- Time (Staphylococcus aureus [23]): 1.6 h
- MIC50 (Streptococcus mitis): 0.5 µg/mL (≈ 1.22 µM)
- MIC90 (Streptococcus mitis): 1 µg/mL (≈ 2.45 µM)
- Activity (Rattus norvegicus [24]): 36.48%
- MIC (Staphylococcus aureus [25]): 4 µg/mL (≈ 9.8 µM)
- MIC50 (Streptococcus pneumoniae): 0.5 µg/mL (≈ 1.22 µM)
- MIC90 (Streptococcus pneumoniae): 0.5 µg/mL (≈ 1.22 µM)
- Activity (Rattus norvegicus [26]): 15.4%
- Activity [27]: Non-toxic
